Test results as given in ChEMBL document CHEMBL1123155, “Synthesis and inhibition of human acrosin and trypsin and acute toxicity of aryl 4-guanidinobenzoates” (J Med Chem, 1986).

Experiments:
[1] = Lethal dose that produces death in 50% of mice within 24 hr after acute treatment; format: toxicity, organism-based; settings: mouse, in vivo
Method in brief: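 Mature male Swiss Webster albino mice, minimum body weight 25 g; compounds suspended in 5% gum acacia and given as a single intraperitoneal injection at 0.1 mL/10 g body weight. Deaths scored within 24 h. LD50 taken from dose-response curves by the Litchfield and Wilcoxon method, with 95% confidence limits.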

Serine protease 1 = Serine protease 1 (Homo sapiens, UniProt P07477); experiment: Inhibition of human trypsin and the control activity being 7.3 umol/min/mg; settings: read-out: I50
Acrosin = Acrosin (Homo sapiens, UniProt P10323); experiment: Inhibition of human acrosin and control activity being 11.3 umol/min/mg; settings: read-out: I50
Acrosin, sequence (P10323 20-42 limits assumed): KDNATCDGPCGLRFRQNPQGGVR
Acrosin, sequence (P10323 43-343 limits assumed): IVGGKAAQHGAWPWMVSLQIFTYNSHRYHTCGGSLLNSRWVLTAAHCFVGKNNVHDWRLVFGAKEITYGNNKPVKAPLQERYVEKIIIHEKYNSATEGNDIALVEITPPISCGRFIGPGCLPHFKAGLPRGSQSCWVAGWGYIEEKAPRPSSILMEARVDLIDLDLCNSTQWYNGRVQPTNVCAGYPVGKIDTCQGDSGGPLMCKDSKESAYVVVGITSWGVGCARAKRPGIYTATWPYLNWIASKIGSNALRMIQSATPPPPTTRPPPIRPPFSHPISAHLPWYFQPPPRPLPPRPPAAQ

Serine protease 1, sequence (P07477 whole entry): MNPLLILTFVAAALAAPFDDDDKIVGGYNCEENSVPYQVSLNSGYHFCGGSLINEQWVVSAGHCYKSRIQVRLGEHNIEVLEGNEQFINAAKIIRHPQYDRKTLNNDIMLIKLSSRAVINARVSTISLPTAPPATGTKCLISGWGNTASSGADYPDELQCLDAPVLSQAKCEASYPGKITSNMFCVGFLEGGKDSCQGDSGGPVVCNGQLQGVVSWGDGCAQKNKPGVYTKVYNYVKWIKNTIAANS

IC50 (Serine protease 1) [nM] | IC50 (Acrosin) [nM] | SMILES | LD50 at 24 h [1] [mg/kg]
23.4 | 5.6 | N=C(N)Nc1ccc(C(=O)Oc2ccccc2)cc1 | 
3.9 | 3.5 | N=C(N)Nc1ccc(C(=O)Oc2ccc(Br)cc2)cc1 | 
16.5 | 17.6 | COc1cccc(OC(=O)c2ccc(NC(=N)N)cc2)c1 | 
8.2 | 3 | N=C(N)Nc1ccc(C(=O)Oc2ccc(Cl)cc2)cc1 | 
19 | 16.3 | COc1ccc(OC(=O)c2ccc(NC(=N)N)cc2)cc1 | 
19.5 | 3.3 | Cc1ccc(OC(=O)c2ccc(NC(=N)N)cc2)cc1 | 
17.2 | 6.6 | CC(C)c1ccc(OC(=O)c2ccc(NC(=N)N)cc2)cc1 | 
92.2 | 38.5 | N=C(N)Nc1ccc(C(=O)Oc2cccc(C(F)(F)F)c2)cc1 | 
3.8 | 7.2 | N#Cc1cccc(OC(=O)c2ccc(NC(=N)N)cc2)c1 | 
87.6 | 27.3 | COc1ccccc1OC(=O)c1ccc(NC(=N)N)cc1 | 
22.3 | 11.4 | CCCCOc1ccc(OC(=O)c2ccc(NC(=N)N)cc2)cc1 | 
17.1 | 28.5 | CC(C)(C)c1ccc(OC(=O)c2ccc(NC(=N)N)cc2)cc1 | 
27.1 | 5.4 | COC(=O)c1cccc(OC(=O)c2ccc(NC(=N)N)cc2)c1 | 
16.4 | 33 | N=C(N)Nc1ccc(C(=O)Oc2ccc(C(F)(F)F)cc2)cc1 | 
1.6 | 1.2 | N#Cc1ccc(OC(=O)c2ccc(NC(=N)N)cc2)cc1 | 

SMILES | IC50 (Serine protease 1) [nM] | IC50 (Acrosin) [nM] | LD50 at 24 h [1] [mg/kg]
Cl.N=C(N)Nc1ccc(C(=O)Oc2cccc3cccnc23)cc1 | 27.7 | 19.8 | 240
CCOC(=O)c1ccc(OC(=O)c2ccc(NC(=N)N)cc2)cc1.Cl | 1.6 | 9.3 | 300
CCCCCCc1ccc(OC(=O)c2ccc(NC(=N)N)cc2)cc1O | 18.5 | 99.7 | 620
Cl.N=C(N)Nc1ccc(C(=O)Oc2ccccc2C(N)=O)cc1 | 300 | 300 | > 1000
COC(=O)c1ccccc1OC(=O)c1ccc(NC(=N)N)cc1 | 65 | 12.9 | 750
CC(=O)Nc1ccc(OC(=O)c2ccc(NC(=N)N)cc2)cc1.Cl | 23.7 | 8 | 850
COC(=O)c1ccc(OC(=O)c2ccc(NC(=N)N)cc2)cc1.Cl | 1.5 | 0.67 | 235
Cc1ccc(C(C)C)c(OC(=O)c2ccc(NC(=N)N)cc2)c1.Cc1ccc(S(=O)(=O)O)cc1 | 500 | 300 | > 2000
C=CCc1ccc(OC(=O)c2ccc(NC(=N)N)cc2)c(OC)c1 | 8.4 | 13.7 | 870
